In ChEMBL document CHEMBL1138854, “Synthesis and antitumor activity of guanylhydrazones from 6-(2,4-dichloro-5-nitrophenyl)imidazo[2,1-b]thiazoles and 6-pyridylimidazo[2,1-b]thiazoles(1)” (2006):
“And” between values parts separate entries of the source, which are not always exact repeats. Equal values may be shown once.

Test: Antitumor activity against renal cell lines of the NCI60 panel
Assay type: functional, Homo sapiens
How it was run: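 Run by NCI in the 60-cell-line panel (details in Supporting Information). Highest concentration 10^-4 M unless noted (one case 10-2.6 M). Values expressed as -log molar concentration giving 50% growth inhibition (pGI50), total cytostasis (pTGI) or 50% cell kill (pLC50); only values >4.00 reported; mean graph midpoint is the calculated panel mean.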

SMILES	LC50
N=C(N)N/N=C/c1c(-c2cc([N+](=O)[O-])c(Cl)cc2Cl)nc2n1CCS2	5.25 µM
Cc1sc2nc(-c3cc([N+](=O)[O-])c(Cl)cc3Cl)c(/C=N/NC(=N)N)n2c1C	36.3 µM and 85.1 µM
Cc1csc2nc(-c3cc([N+](=O)[O-])c(Cl)cc3Cl)c(/C=N/N=C(N)N)n12	64.6 µM
CCc1cn2c(/C=N/NC(=N)N)c(-c3cc([N+](=O)[O-])c(Cl)cc3Cl)nc2s1	3.02 µM and 6.46 µM
Cc1sc2nc(-c3ccccn3)c(/C=N/NC(=N)N)n2c1C	57.5 µM
Cc1cn2c(/C=N/NC(=N)N)c(-c3ccncc3)nc2s1	72.4 µM
N=C(N)N/N=C/c1c(-c2ccccn2)nc2sc(Cl)cn12	28.8 µM
N=C(N)N/N=C/c1c(-c2cccnc2)nc2sc(Cl)cn12	69.2 µM
N=C(N)N/N=C/c1c(-c2cc([N+](=O)[O-])c(Cl)cc2Cl)nc2sccn12	4.47 µM and 24 µM
N=C(N)N/N=C/c1c(-c2ccc(Cl)c([N+](=O)[O-])c2)nc2n1CCS2	28.2 µM and 64.6 µM
N=C(N)N/N=C/c1c(-c2ccncc2)nc2sc(Cl)cn12	15.8 µM and 44.7 µM
CCCc1cn2c(/C=N/NC(=N)N)c(-c3cc([N+](=O)[O-])c(Cl)cc3Cl)nc2s1	5.37 µM
Cc1cn2c(/C=N/NC(=N)N)c(-c3ccccn3)nc2s1	19.5 µM and 53.7 µM
Cc1cn2c(/C=N/NC(=N)N)c(-c3cccnc3)nc2s1	27.5 µM and 61.7 µM
N=C(N)N/N=C/c1c(-c2cc([N+](=O)[O-])c(Cl)cc2Cl)nc2sc(Cl)cn12	97.7 µM
